This note sets out measurements from ChEMBL document CHEMBL1151949, “Alkaloids from the roots of Stemona aphylla” (2009).

≈ marks a conversion by molar mass, not a printed value.

One may read the MFC as the smallest concentration meeting the test's criterion for killing the fungus. Low values mean greater fungicidal potency, high ones weaker fungicidal potency. The term LC50 denotes the concentration that kills 50% of the test population. The term MBC denotes the smallest concentration meeting the test's criterion for killing. Broadly, the MIC is the lowest concentration that inhibits growth of the organism. The low end stands for inhibition by little substance, the high end for a need for much substance.

Format in all cases: functional
One test relates to Candida albicans. The test is described as follows: Antimicrobial activity against Candida albicans ATCC 90028 after 24 hrs by broth dilution technique. The following applies: ATCC 90028, 24 h. In outline: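 Broth dilution in trypticase soy broth, series from 500 to 1.95 µg/mL. Incubation at 37 °C for 24 h. MIC taken as lowest concentration with no visible growth. Amphotericin B served as antifungal positive control.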

A further test concerns Plutella xylostella. The test is described as follows: Insecticidal activity against Plutella xylostella treated as topical application.
A further test deals with Pseudomonas aeruginosa. The test is described as follows: Antimicrobial activity against Pseudomonas aeruginosa ATCC 27853 after 24 hrs by broth dilution technique. Summed up:
(§1)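 Serial dilutions in trypticase soy broth spanning 500 to 1.95 µg/mL, tested by broth dilution; tubes incubated 37 °C for 24 h. MIC taken as lowest concentration tube with no visible organism growth. Gentamycin served as antibacterial positive control.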
(Dilution methods test growth across graded concentrations, often in twofold steps.)

Another test relates to Escherichia coli. The test is described as follows: Antimicrobial activity against Escherichia coli ATCC 25922 after 24 hrs by broth dilution technique. Summed up: as §1
For a further test, the system named is Staphylococcus aureus. The test is described as follows: Antimicrobial activity against Staphylococcus aureus ATCC 25923 after 24 hrs by broth dilution technique. In outline: as §1

On to `C[C@@H]1[C@H](O)[C@@H](C)/C=C/C=C/C=C/C=C/C=C/C=C/C=C/[C@H](O[C@@H]2O[C@H](C)[C@@H](O)[C@H](N)[C@@H]2O)C[C@@H]2O[C@](O)(C[C@@H](O)C[C@@H](O)[C@H](O)CC[C@@H](O)C[C@@H](O)CC(=O)O[C@H]1C)C[C@H](O)[C@H]2C(=O)O` [AMPHOTERICIN B], for which the minimum fungicidal concentration (MFC) in the test with Candida albicans worked out at 0.7 µg/mL (≈ 0.758 µM).

Turning to `CNC(=O)ON=C(C)SC` [METHOMYL], in the test on Plutella xylostella, the median lethal concentration (LC50) is 1840 µg/mL (≈ 11300 µM).

`C[C@@H]1C[C@H](C[C@@H](C)[C@H]2CCCCN3CCC[C@@H]23)OC1=O` [STEMAPHYLLINE]: the minimum bactericidal concentration (MBC) with Pseudomonas aeruginosa (ATCC 27853, 24 h) was 125 µg/mL (≈ 447 µM); against Escherichia coli (ATCC 25922, 24 h) it was 125 µg/mL (≈ 447 µM); with Staphylococcus aureus (ATCC 25923, 24 h), 250 µg/mL (≈ 895 µM). For the same compound, the minimal inhibitory concentration (MIC) in the test on Pseudomonas aeruginosa (ATCC 27853, 24 h) was found to be 62.5 µg/mL (≈ 224 µM); with Escherichia coli (ATCC 25922, 24 h) it was 62.5 µg/mL (≈ 224 µM); against Staphylococcus aureus (ATCC 25923, 24 h) it was 125 µg/mL (≈ 447 µM); in the test on Candida albicans it was 125 µg/mL (≈ 447 µM). In the test on Plutella xylostella, this compound came in with a median lethal concentration (LC50) of 1820 µg/mL (≈ 6530 µM). This compound also yielded an MFC in the test with Candida albicans of 125 µg/mL (≈ 447 µM).

Regarding GENTAMICIN, the values for the MBC against Pseudomonas aeruginosa, against Escherichia coli and against Staphylococcus aureus were 1.46 µg/mL, 5.62 µg/mL and 22.5 µg/mL, respectively. Besides, the MIC was 0.35 µg/mL in the test on Pseudomonas aeruginosa, 5.62 µg/mL against Escherichia coli and 5.62 µg/mL in the test on Staphylococcus aureus.
